The list is not random: actives were taken first. Their share in the collection is about 2.6%.
RAD52 anneal inh: inhibitors of human RAD52 DNA annealing; recombinant RAD52 DNA annealing, FRET fluorescence; 360,000 compounds, 0.46% hits; P43351; inhibition, % at 18.7 µM; AID 651710;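 active means every replicate showing at least 50% inhibition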
Ecoli rRNA inh: inhibits bacterial ribosomal RNA function over humanized ribosomes. 350,000 compounds, 1.6% hits. E. coli WT GFP vs humanized-ribosome RFP mutants, fluorescence, 24 h; active compounds read low; DMSO median 0, no signal -100. GFP signal change (wild-type ribosome), % (test concentration not listed);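 active means significant combined selectivity score with lowered wild-type GFP, culture density cut under 30%, mutant RFP and density less affected; inactive means any of these conditions unmet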
MLL AF4-AF9 inh: blocks AF4 peptide binding to human AF9 | P42568 | AlphaScreen, biotin-AF4 peptide binding to FLAG-AF9 | inhibition, % at 10 µM | 350,000 compounds, 0.47% hits | AID 651704;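 active means every replicate reaching a set inhibition limit, whatever the replicate mean, cut at about 25% in these data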;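 further: 0% = plate neutral control median and 100% = total signal loss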
E-selectin induc: induces E-selectin expression in human endothelial cells; HUVEC E-selectin immunofluorescence imaging; normalized: neutral wells 0, TNF-alpha wells 100; activation, % at 7.58 µM; 260,000 compounds, 0.37% hits;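 active means mean E-selectin-positive cell signal at least 10% of the positive control, reached in at least 60% of replicates, without over 20% cell loss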
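Test system – human umbilical vein endothelial cells (HUVEC), E-selectin induction · Input – 3,000 HUVEC seeded per well · Buffer or medium – EGM-2, gelatin · Compound dosing – single-point compound dose · Detection – immunofluorescence imaging · Measure – percent E-selectin-positive cells · Controls – TNF-alpha high, DMSO low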
RAD54 branch: RAD54 (human) branch migration inhibition | inhibition, % at 10.4 µM | AID 602329 | Q92698 | 360,000 compounds, 0.14% hits | RAD54 Holliday junction branch migration, FAM/BHQ fluorescence;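 active means mean normalized replicate activity at least 40 and at least half of replicates scoring 40 or more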;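 further: 0% = median of neutral control wells and 100% = median of positive control wells; inhibitors cause a drop in the FAM fluorescence signal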
GSIS activator: GLuc luminescence reporter in INS-1E cells, primary screen for activators of glucose-dependent secretion of insulin. INS-1E GLuc reporter insulin secretion, 2-3 h. activation, % at 16.6 µM. 370,000 compounds, 0.61% hits. AID 743287;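 active means lowest replicate activation of at least 40%, so every replicate reaches that level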;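 further: 0% = median of neutral control wells and 100% = median of IBMX positive control wells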
* = called active by the depositor; ? = inconclusive; / = no result shown.

SMILES | RAD52 anneal inh | Ecoli rRNA inh | MLL AF4-AF9 inh | E-selectin induc | RAD54 branch | GSIS activator
CCCNC(=O)[C@@H]1[C@@H](CO)[C@@H]2Cn3c(ccc(C4=CCCC4)c3=O)[C@H]1N2C(C)=O | -10 | 5 | -1 | -1 | -7 | 14
Cc1cc(N2C(=O)C(O)=C(C(=O)c3cccs3)C2c2ccccc2)no1 (centres undefined) | / | / | / | / | 0 | /
Cc1nc(C)n(C(Oc2ccc(Cl)cc2Cl)C(=O)C(C)(C)C)n1 (centres undefined) | 1 | -18* | -5 | 2 | -6 | -35
NC(=O)c1nsc(C(=O)N(c2ccccc2F)C(C(=O)NCc2ccc(F)cc2)c2ccc(O)cc2)c1N (centres undefined) | -5 | -40* | -1 | / | -4 | -2
COc1cccc(S(=O)(=O)N[C@H]2CC[C@@H](CC(=O)NCc3ccccc3)O[C@H]2CO)c1 | -4 | 1 | -1 | -1 | 3 | 12
Nc1nc(NCc2ccco2)nc(N2CCN(Cc3ccccc3)CC2)c1[N+](=O)[O-] | -9 | -24* | 6 | 0 | 0 | 12
CC(=O)N1CC2(C1)[C@@H](c1ccccc1)[C@@H](CO)N2Cc1cc(F)ccc1F | -60 | 1 | -1 | 0 | / | 4
Cc1noc(C)c1S(=O)(=O)Nc1ccc2c(c1)CC(=O)N([C@H](C)CO)C[C@H](C)[C@@H](CN(C)C(=O)Nc1ccc(F)cc1)O2 | -4 | 4 | 7 | -16 | -8 | -1
Cc1ccc(C2(C)NC(=O)N(CC(=O)Nc3ccc(-c4nc5ccc(C)cc5s4)cc3)C2=O)cc1 (centres undefined) | -67 | 9 | 6 | 1 | 1 | 44*
COc1cc(C2CC(=O)Oc3c(C(CCN4CCCC(C)C4)c4ccc(N(C)C)cc4)c(OC)cc(OC)c32)cc(OC)c1OC (centres undefined) | 5 | 1 | 39* | 0 | -2 | -30
Cc1ccc(C2CC(=O)C=C(NCc3ccccc3)C2)cc1 (centres undefined) | -14 | -32* | -1 | 0 | 7 | 4
C[C@@H]1CCCCO[C@H](CN(C)C(=O)Nc2ccc(F)cc2)[C@@H](C)CN([C@H](C)CO)C(=O)c2cc(NC(=O)Nc3ccccc3)ccc2O1 | 17 | 1 | 43* | 0 | -7 | 7
CCOc1ncccc1C(=O)NC(C)CCc1ccccc1 (centres undefined) | 5 | 0 | 0 | 0 | -1 | 51*
COc1ccc(Cn2nnnc2CN2CCC(O)(c3ccc(F)cc3)CC2)cc1 | -9 | -17 | -3 | 2 | / | 7
Cc1ccc(NC(=O)CN(C)C(=O)COc2cccc3cccnc23)cc1 | / | / | / | / | / | 40*
CC(C)(O)c1[nH]c2ccc(C(F)(F)F)cc2c1C(C)(C)O | -25 | -12 | -7 | 0 | 0 | -13
COc1ccc2[nH]cc(CCNC(=S)NCCc3ccccc3)c2c1 | -28 | -35* | 16 | / | -1 | -8
COC(=O)C[C@@H]1CC[C@H]2[C@H](COc3ccc(NS(=O)(=O)c4ccccc4Cl)cc3C(=O)N2C)O1 | 4 | -3 | -2 | 0 | 1 | -9
C[C@@H]1CN([C@@H](C)CO)C(=O)c2cccc(NC(=O)c3ccc(-c4nccs4)cc3)c2O[C@H]1CN(C)Cc1ccc(Oc2ccccc2)cc1 | -3 | 7 | -4 | 71* | -28 | -38
c1ccc(-c2nc(N3CCCCCC3)c3ccccc3n2)nc1 | / | / | / | / | 56* | /
Cc1cccc(-c2ccc([C@H]3[C@H](CO)N4CCCCN(S(=O)(=O)c5ccccc5C)C[C@@H]34)cc2)c1 | -48 | -39* | 2 | -1 | 10 | -10
Cc1[nH]n(-c2ccccc2)c(=O)c1N=Nc1cccc(C(=O)O)c1 | -2 | -27* | 0 | / | 3 | -13
Fc1ccc(-n2c(-c3cccs3)nc3nc4ccccc4nc32)cc1 | / | / | / | 36* | / | 9
CC(=O)Nc1cc(-c2ccc(N3CCN(C)CC3)cc2)cn2c(-c3ccc(F)c(Cl)c3)cnc12 | 33 | -27 | 27* | 0 | 3 | 21
COc1ccc(NC(=O)Nc2ccc3c(c2)C(=O)N([C@H](C)CO)C[C@@H](C)[C@@H](CN(C)Cc2ccc(C(=O)O)cc2)OCCCC[C@@H](C)O3)cc1 | 4 | 1 | 4 | 0 | -1 | 13
SMILES | RAD52 anneal inh | Ecoli rRNA inh | MLL AF4-AF9 inh | E-selectin induc | RAD54 branch | GSIS activator
Cc1cccc(N2C(=O)C(O)=C(C(=O)c3cccs3)C2c2ccccc2)n1 (centres undefined) | -10 | -32* | 6 | 0 | / | 0
CCC(=O)Nc1ccc2c(c1)C(=O)N(C)C[C@@H](OC)[C@@H](C)CN(Cc1ccncc1)[C@H](C)CO2 | 2 | 1 | 2 | 0 | -5 | 13
CN(C)CCCN1c2ccc3ccccc3c2Sc2cccc(Cl)c21 | 33 | -65 | 33* | 1 | / | /
CCCCCc1cc(=O)oc2c(C(CCN3CCCCC3)c3cc(OC)c(OC)c(OC)c3)c(OC)cc(OC)c12 (centres undefined) | 47 | -42 | ? | 0 | 17 | 59*
NC(=O)c1ccsc1NC(=O)COC(=O)c1ccc(Cl)cc1 | -18 | 2 | -1 | 4 | -7 | -3
C[C@H](CO)N1C[C@H](C)[C@@H](CN(C)Cc2ccc(C(=O)Nc3ccccc3N)cc2)Oc2c(NC(=O)c3ccncc3)cccc2C1=O | 3 | -1 | 15 | 9 | -5 | 4
O=C(Nc1ccccc1C(=O)NCC1CCCO1)c1ccc(Cl)cc1 (centres undefined) | 7 | -9 | -1 | / | -8 | 36
Cc1cc(C)n(CC(O)COc2ccccc2)n1 (centres undefined) | / | / | / | / | -2 | /
C[C@@H]1CN([C@@H](C)CO)C(=O)c2cc(NS(=O)(=O)c3ccc(Cl)cc3)ccc2O[C@@H](C)CCCCO[C@@H]1CN(C)Cc1ccccc1 | 28 | -3 | 1 | / | -1 | -29
CCNC(=O)[C@@H]1N[C@@H]2c3ccc(-c4cccc(C(=O)N(C)C)c4)c(=O)n3C[C@@H]2[C@H]1CO | -4 | 1 | -3 | 0 | 1 | 16
CCN(CC(=O)Nc1ccccc1OC)CC(=O)Nc1c(Cl)ccc(C)c1Cl | -21 | -26* | 5 | 0 | 4 | -6
CC(C)NC(=O)C1(C)CN(S(C)(=O)=O)CC(=O)N1CCCN1CCOCC1 (centres undefined) | -7 | / | / | 1 | / | 44*
CCCCn1c(N)c(N(CCOC)C(=O)COC(=O)c2cc(CCC)c(C)s2)c(=O)[nH]c1=O | -6 | -6 | 41* | / | / | -6
COCC(=O)N1CCC2(CC1)CN(C(=O)Nc1ccccc1F)[C@H](CO)c1c2c2ccc(OC)cc2n1C | -3 | -1 | 0 | 0 | / | 6
Cn1c(=O)c([N+](=O)[O-])c(N2CCSCC2)c2ccccc21 | -4 | 16 | -1 | 0 | 4 | 14
Cc1noc(C)c1S(=O)(=O)N(C)C[C@H]1Oc2ccc(N(C)C)cc2CC(=O)N([C@H](C)CO)C[C@H]1C | -5 | -1 | / | 0 | -5 | -4
CCOc1ccc(CCNC(=O)COC(=O)CCC(=O)c2cccs2)cc1OCC | -17 | 3 | -1 | 0 | -7 | 27
COc1ccc(NC(=O)COC(=O)CCC(=O)c2cccs2)cc1OC | -9 | 4 | -10 | / | 0 | 36
O=c1cc(CSc2nc(NCc3ccccc3)c3ccccc3n2)nc2ccc(Cl)cn12 | -8 | -32* | 3 | 1 | -8 | 3
Cc1ccccc1CN(C)C[C@H]1OCc2cn(nn2)CCCC(=O)N([C@@H](C)CO)C[C@@H]1C | -7 | 0 | 1 | 0 | 5 | -1
